Measurements as given in ChEMBL document CHEMBL1146073, “A pyridazine series of alpha2/alpha3 subtype selective GABA A agonists for the treatment of anxiety” (J Med Chem, 2006).
Calls of active or inactive are those of the source. No cut-off for these calls is given here.

Tests used:
[1] = biological target: T1, GABA-A receptor; anion channel (Rattus norvegicus) (UniProt O09028+P15431+P18506+P18508+P19969+P20236+P23574+P23576+P28471+P28473+P30191+P62813+P63079+P63138+Q91ZM7+Q9ES14); assay: Receptor occupancy in vivo by displacement of [3H]Ro-151788 binding from GABA-A receptor in rat at 1 mg/kg, po; format: functional, organism-based; design: dose 1 mg/kg
In short: (§1)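 Rat in vivo occupancy measured by [3H]Ro 15-1788 binding after oral dosing. Rats taken as a subgroup after the plus-maze trial, i.e. 30 min post-dose or later. ED50 derived from dose-dependent occupancy. Mean ± SEM, n = 5-10/group.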

Rattus norvegicus [2] = assay: Anxiolytic activity in rat plus-maze assay at 1 mg/kg, po
Rattus norvegicus [3] = assay: Anxiolytic activity in rat plus-maze assay at 0.3 mg/kg, po; format: functional, organism-based; design: dose 0.3 mg/kg
In short: (§2)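 Rats given vehicle (0.5% methyl cellulose) or compound orally; chlordiazepoxide 5 mg/kg ip as positive control. Placed on elevated plus maze 30 min after dosing; time on open arms recorded as anxiety index. Significance versus vehicle at p < 0.05; mean ± SEM, n = 16-18/group.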

[4] = biological target: T1, GABA-A receptor; anion channel (Rattus norvegicus); assay: Receptor occupancy in vivo by displacement of [3H]Ro-151788 binding from GABA-A receptor in rat at 0.3 mg/kg, po; format: functional, organism-based; design: dose 0.3 mg/kg; in short: as §1
[5] = Half life in Rhesus monkey; format: ADME, organism-based, Macaca mulatta; conditions: in vivo
In short: (§3)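 Pharmacokinetics from six animals per species: three dosed iv and three dosed po.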

[6] = Oral bioavailability in Rhesus monkey; format: ADME, organism-based, Macaca mulatta; conditions: in vivo; in short: as §3
[7] = biological target: GABA-A receptor; alpha-5/beta-3/gamma-2 (Homo sapiens) (UniProt P18507+P28472+P31644); assay: Efficacy against recombinant human GABA-Aalpha5 plus beta-3-gamma-2 expressed in L(tk-) cells by whole cell patch clamp method; format: functional, cell-based
In short: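 Whole-cell patch clamp on αxβ3γ2 receptors stably expressed in L(tk-) cells, measuring the effect on current evoked by an EC20-equivalent of GABA. Reported relative to full agonist chlordiazepoxide (=1.0), or as direct percent modulation of the EC20 control, with inverse agonism given as percent. Mean of at least four independent experiments.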

[8] = biological target: T1, GABA-A receptor; anion channel (Rattus norvegicus); assay: Receptor occupancy in vivo by displacement of [3H]Ro-151788 binding from GABA-A receptor in rat at 0.1 mg/kg, po; format: functional, organism-based; design: dose 0.1 mg/kg; in short: as §1
Rattus norvegicus [9] = assay: Anxiolytic activity in rat plus-maze assay at 1 mg/kg, po; format: functional, organism-based; design: dose 1 mg/kg; in short: as §2

## Fc1cnc(-c2cc(-c3ccc(F)c(-c4ncc(F)cc4F)c3)cnn2)c(F)c1
[1]
  Activity: 71%
Rattus norvegicus [2]
  Activity: Active

## Fc1cnc(-c2cc(-c3cnnc(-c4c(F)cncc4F)c3)ccc2F)c(F)c1
Rattus norvegicus [3]
  Activity: Active
[4]
  Activity: 56%
[5]
  half-life: 8.4 h
[6]
  bioavailability: 46%
[7]
  Efficacy: -5%

## Fc1cnc(-c2cc(-c3ccc(F)c(-c4ncccc4F)c3)cnn2)c(F)c1
[8]
  Activity: 57%
Rattus norvegicus [9]
  Activity: Active
